Converted amounts (≈) assume the structure as drawn. The source made the active and inactive calls. The calls are words filed in the database; no cut-off is given here.
What was measured:
[1] = Kinetic solubility in pH 7.4 HEPES-BSA buffer at 5 uM incubated for 24 hrs at 20 degC by HPLC method; format: physicochemical; details: read-out: Kinetic_solubility
Procedure, shortened: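 Compound added from 10 mM DMSO stock to 5 μM in pH 7.4 HEPES-BSA buffer (1 g/L BSA), shaken 24 h at 20 °C. After centrifugation, supernatant concentration measured by HPLC against 5 and 10 μM standards.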

[2] = biological target: T1, Stromal cell-derived factor 1 (Homo sapiens, UniProt P48061); test: Binding affinity to Texas Red-labelled CXCL12 (unknown origin) assessed as inhibition of CXCL12-Texas Red binding to EGFP-labeled human CXCR4 expressed in HEK293 cell membranes at 3 uM pre-incubated for 1 hr by FRET-based binding assay
Procedure, shortened: (§1)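 HEK-293 cells stably expressing human EGFP-CXCR4, 10⁶ cells/ml in HEPES buffer pH 7.4 with 0.1% BSA, 21 °C. CXCL12-Texas Red (100 nM) was preincubated 1 h at room temperature with compound or DMSO, then added at t=150 s. FRET read as loss of EGFP emission at 510 nm (excitation 470 nm) up to equilibrium. Ki from dose-response curves.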

[3] = biological target: T1, Stromal cell-derived factor 1; test: Binding affinity to Texas Red-labelled CXCL12 (unknown origin) assessed as inhibition of CXCL12-Texas Red binding to EGFP-labeled human CXCR4 expressed in HEK293 cell membranes at 1 uM pre-incubated for 1 hr by FRET-based binding assay; procedure, shortened: as §1
[4] = tested on: Mus musculus; test: Toxicity in Balb/c mouse model of hypereosinophilia assessed as reduction in spleen weight at 2.5 umol/kg, ip dosed daily 2 hrs before allergen challenge for 3 days and measured 24 hrs after last dose; format: organism-based; set-up: scale not given: the % may be the effect or the level left; details: in vivo
Procedure, shortened: (§2)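 Same OVA model with i.p. dosing 2 h before each of the three challenges: neutraligands 350 μmol/kg in PBS/CMC 1%, AMD3100 12.6 μmol/kg, dexamethasone 2.5 μmol/kg. Body and spleen weight loss recorded 24 h after three daily administrations; n=6/group.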

[5] = tested on: Mus musculus; test: Anti-inflammatory activity in Balb/c mouse model of hypereosinophilia assessed as inhibition of eosinophil infiltration at 2.5 umol/kg, ip dosed 2 hrs before allergen challenge; format: functional
Procedure, shortened: (§3)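 Balb/c mice sensitized with OVA/alum i.p. and challenged intranasally with OVA on 3 consecutive days. Compounds given i.p. 2 h before each challenge: neutraligands 350 μmol/kg in PBS/CMC 1%, AMD3100 12.6 μmol/kg, dexamethasone 2.5 μmol/kg. BAL 24 h after the last challenge; absolute eosinophil counts; mean ± SEM, n=6/group.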

[6] = tested on: Mus musculus; test: Toxicity in Balb/c mouse model of hypereosinophilia assessed as reduction in body weight at 2.5 umol/kg, ip dosed daily 2 hrs before allergen challenge for 3 days and measured 24 hrs after last dose; format: organism-based; set-up: scale not given: the % may be the effect or the level left; details: in vivo; procedure, shortened: as §2
[7] = Thermodynamic solubility in pH 7.4 PBS buffer incubated for 24 hrs at 22 degC by HPLC method; format: physicochemical; details: read-out: Therm_solubility
Procedure, shortened: (§4)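 Powder dissolved to saturation in pH 7.4 PBS (100 mM sodium phosphate, 150 mM NaCl), or in PBS with 10% Cdx, and shaken 24 h. After centrifugation, supernatant quantified by HPLC against a per-compound calibration line prepared from the DMSO stock.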

[8] = tested on: Mus musculus; test: Toxicity in Balb/c mouse model of hypereosinophilia assessed as reduction in spleen weight at 350 umol/kg, ip dosed daily 2 hrs before allergen challenge for 3 days and measured 24 hrs after last dose; format: organism-based; set-up: scale not given: the % may be the effect or the level left; details: in vivo; procedure, shortened: as §2
[9] = tested on: Mus musculus; test: Toxicity in Balb/c mouse model of hypereosinophilia assessed as induction of bristly hair at 350 umol/kg, ip dosed daily 2 hrs before allergen challenge for 10 days and measured 24 hrs after last dose; format: organism-based; details: in vivo
Procedure, shortened: (§5)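 Mice given 10 daily administrations at 350 μmol/kg. Monitored for weight loss and for signs of toxicity, including prostration and bristly hair.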

[10] = tested on: Mus musculus; test: Toxicity in Balb/c mouse model of hypereosinophilia assessed as induction of kidney lesions at 350 umol/kg, ip dosed daily 2 hrs before allergen challenge for […] and measured 24 hrs after last dose by Gomori's trichrome staining based histological analysis; format: organism-based; details: in vivo
[11] = tested on: Mus musculus; test: Toxicity in Balb/c mouse model of hypereosinophilia assessed as reduction in body weight at 12.6 umol/kg, ip dosed daily 2 hrs before allergen challenge for 3 days and measured 24 hrs after last dose; format: organism-based; set-up: scale not given: the % may be the effect or the level left; details: in vivo; procedure, shortened: as §2
[12] = Chemical stability in pH 7.4 PBS buffer assessed as parent compound remaining at 10 uM incubated for 24 hrs by RP-HPLC method; format: physicochemical; details: read-out: Stability
Procedure, shortened: (§6)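 Compound diluted from DMSO stock to 10 μM final (1% DMSO) in PBS pH 7.4, or in PBS with 10% w/w (2-hydroxypropyl)-β-cyclodextrin. Sampled at t0, 2, 4, 6 and 24 h and injected directly onto RP-HPLC. Percent remaining relative to t0 from peak area.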

[13] = biological target: T1, Stromal cell-derived factor 1; test: Binding affinity to Texas Red-labelled CXCL12 (unknown origin) assessed as inhibition of CXCL12-Texas Red binding to EGFP-labeled human CXCR4 expressed in HEK293 cell membranes pre-incubated for 1 hr by FRET-based binding assay; details: hek293; procedure, shortened: as §1
[14] = tested on: Mus musculus; test: Toxicity in Balb/c mouse model of hypereosinophilia assessed as reduction in body weight at 350 umol/kg, ip dosed daily 2 hrs before allergen challenge for 3 days and measured 24 hrs after last dose; format: organism-based; set-up: scale not given: the % may be the effect or the level left; details: in vivo; procedure, shortened: as §2
[15] = tested on: Mus musculus; test: Inhibition of lymphocytes infiltration in Balb/c mouse model of 8 day model of allergic eosinophilic airway inflammation at 300 nmol/kg dosed intranasally 2 hrs before ovalbumin challenge by hemocytometry; format: functional, organism-based
Procedure, shortened: (§7)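 OVA/alum-sensitized Balb/c mice challenged intranasally with OVA on days 5–7. Compounds at 300 nmol/kg in 10% PBS/Cdx given intranasally 2 h before each challenge. BAL 24 h after the last challenge; eosinophils, neutrophils and lymphocytes counted by hemocytometer and differential cytospin; n=6/group.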

[16] = tested on: Mus musculus; test: Toxicity in Balb/c mouse model of hypereosinophilia assessed as prostration at 350 umol/kg, ip dosed daily 2 hrs before allergen challenge for 10 days and measured 24 hrs after last dose; format: organism-based; details: in vivo; procedure, shortened: as §5
[17] = Chemical stability in pH 7.4 PBS/Cdx buffer assessed as parent compound remaining at 10 uM incubated for 24 hrs by RP-HPLC method; format: physicochemical; details: read-out: Stability; procedure, shortened: as §6
[18] = tested on: Mus musculus; test: Anti-inflammatory activity in Balb/c mouse model of hypereosinophilia assessed as inhibition of eosinophil infiltration at 350 umol/kg, ip dosed 2 hrs before allergen challenge; format: functional; procedure, shortened: as §3
[19] = tested on: Mus musculus; test: Toxicity in Balb/c mouse model of hypereosinophilia assessed as induction of spleen lesions at 350 umol/kg, ip dosed daily 2 hrs before allergen challenge for […] and measured 24 hrs after last dose by Gomori's trichrome staining based histological analysis; format: organism-based; details: in vivo
[20] = tested on: Mus musculus; test: Toxicity in Balb/c mouse model of hypereosinophilia assessed as toxic signs at 350 umol/kg, ip dosed daily 2 hrs before allergen challenge for 10 days and measured 24 hrs after last dose; format: organism-based; details: in vivo; procedure, shortened: as §5
[21] = Solubility in PBS buffer; format: physicochemical; procedure, shortened: as §4
[22] = Thermodynamic solubility in pH 7.4 PBS/Cdx buffer incubated for 24 hrs at 22 degC by HPLC method; format: physicochemical; details: read-out: Therm_solubility; procedure, shortened: as §4
[23] = tested on: Mus musculus; test: Toxicity in Balb/c mouse model of hypereosinophilia assessed as induction of heart lesions at 350 umol/kg, ip dosed daily 2 hrs before allergen challenge for […] and measured 24 hrs after last dose by Gomori's trichrome staining based histological analysis; format: organism-based; details: in vivo
[24] = tested on: Mus musculus; test: Inhibition of macrophages infiltration in Balb/c mouse model of 8 day model of allergic eosinophilic airway inflammation at 300 nmol/kg dosed intranasally 2 hrs before ovalbumin challenge by hemocytometry; format: functional, organism-based
[25] = tested on: Mus musculus; test: Toxicity in Balb/c mouse model of hypereosinophilia assessed as induction of liver lesions at 350 umol/kg, ip dosed daily 2 hrs before allergen challenge for […] and measured 24 hrs after last dose by Gomori's trichrome staining based histological analysis; format: organism-based; details: in vivo
[26] = tested on: Mus musculus; test: Toxicity in Balb/c mouse model of hypereosinophilia assessed as reduction in body weight at 350 umol/kg, ip dosed daily 2 hrs before allergen challenge for 10 days and measured 24 hrs after last dose; format: organism-based; details: in vivo; procedure, shortened: as §5
[27] = tested on: Mus musculus; test: Toxicity in Balb/c mouse model of hypereosinophilia assessed as reduction in spleen weight at 12.6 umol/kg, ip dosed daily 2 hrs before allergen challenge for 3 days and measured 24 hrs after last dose; format: organism-based; set-up: scale not given: the % may be the effect or the level left; details: in vivo; procedure, shortened: as §2
[28] = tested on: Mus musculus; test: Inhibition of eosinophil infiltration in Balb/c mouse model of 8 day model of allergic eosinophilic airway inflammation at 300 nmol/kg dosed intranasally 2 hrs before ovalbumin challenge by hemocytometry; format: functional; details: inhaled or nasal; procedure, shortened: as §7
[29] = tested on: Mus musculus; test: Inhibition of eosinophil infiltration in Balb/c mouse model of 8 day model of allergic eosinophilic airway inflammation dosed intranasally 2 hrs before ovalbumin challenge by hemocytometry; format: functional, organism-based
Procedure, shortened: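 Same intranasal OVA model with dose-response treatment in PBS/Cdx 10% given 2 h before each challenge. Percent inhibition of BAL eosinophil recruitment; mean ± SEM, n=6/group.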

[30] = biological target: T1, Stromal cell-derived factor 1; test: Binding affinity to Texas Red-labelled CXCL12 (unknown origin) assessed as inhibition of CXCL12-Texas Red binding to EGFP-labeled human CXCR4 expressed in HEK293 cell membranes at 0.3 uM pre-incubated for 1 hr by FRET-based binding assay; procedure, shortened: as §1
[31] = biological target: T1, Stromal cell-derived factor 1; test: Binding affinity to CXCL12 (unknown origin) assessed as changes in tryptophan fluorescence intensity
Procedure, shortened: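 Intrinsic Trp fluorescence of CXCL12 (2 μM in Hepes buffer), excitation 285 nm, emission 340 nm, titrated with increasing compound. Kd obtained by fitting a 1:1 binding quadratic model with chemokine fixed at 2 μM. Mean ± SD of three independent experiments.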

[32] = biological target: T1, Stromal cell-derived factor 1; test: Binding affinity to Texas Red-labelled CXCL12 (unknown origin) assessed as inhibition of CXCL12-Texas Red binding to EGFP-labeled human CXCR4 expressed in HEK293 cell membranes at 300 uM pre-incubated for 1 hr by FRET-based binding assay; procedure, shortened: as §1
[33] = species on record: Mus musculus; test: animal or person; details: Balb/c, ip, read-out: INH

T1 sequence (P48061 whole entry): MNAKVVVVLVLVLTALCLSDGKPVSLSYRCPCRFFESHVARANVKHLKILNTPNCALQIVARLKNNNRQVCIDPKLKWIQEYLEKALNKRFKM

## O=C(/C=C/c1ccc2c(c1)OCO2)c1ccc(Cl)cc1
[1]
  solubility kinetic at 24 h, 5 µM: 2.31 µM (≈ 0.662 µg/mL)
[2]
  inhibition: 25%

## O=C(/C=C/c1ccccc1)c1ccc(Cl)cc1
[1]
  solubility kinetic at 24 h, 5 µM: 1.17 µM (≈ 0.284 µg/mL)
[3]
  inhibition: 18%

## C[C@@H]1C[C@H]2[C@@H]3CCC4=CC(=O)C=C[C@]4(C)[C@@]3(F)[C@@H](O)C[C@]2(C)[C@@]1(O)C(=O)CO [DEXAMETHASONE]
[4]
  Activity: 43%
[5]
  inhibition in vivo at 2.5 µmol/kg: 59%
[6]
  Activity: 10.1%

## COc1cc(/C=C/C(=O)c2ccc(Cl)cc2)ccc1O
[7]
  solubility thermodynamic at 24 h: 9 µM (≈ 2.6 µg/mL)
[8]
  Activity: 0%
[9]
  Activity: Non-Toxic
[1]
  solubility kinetic at 24 h, 5 µM: > 5 µM
[10]
  Activity: Non-Toxic
[11]
  Activity: Non-Toxic
[12]
  remaining at 24 h, 10 µM: 100%
[13]
  Ki: 53 nM
[14]
  Activity: 0%
[15]
  inhibition: inactive
[16]
  Activity: Non-Toxic
[17]
  remaining at 24 h, 10 µM: 100%
[18]
  inhibition in vivo at 350 µmol/kg: 54%
[19]
  Activity: Non-Toxic
[20]
  Activity: Non-Toxic
[21]
  solubility: 9 µM (≈ 2.6 µg/mL)
[22]
  solubility thermodynamic at 24 h: > 300 µM
[23]
  Activity: Non-Toxic
[24]
  inhibition: inactive
[25]
  Activity: Non-Toxic
[26]
  Activity: Non-Toxic
[27]
  Activity: Non-Toxic
[28]
  inhibition in vivo at 0.3 µmol/kg: 47%
[29]
  IC50: > 500 nmol/kg

## COc1cc(-c2cc(-c3ccc(Cl)cc3)nc(-c3ccccc3)n2)ccc1O
[1]
  solubility kinetic at 24 h, 5 µM: 0.53 µM (≈ 0.206 µg/mL)
[30]
  inhibition: 20%

## O=c1nc(-c2ccc(Cl)cc2)cc(-c2ccc(O)cc2)[nH]1
[15]
  inhibition: inactive
[31]
  Activity: inactive
[32]
  inhibition: < 5%

## c1cc(CN2CCCNCCNCCCNCC2)ccc1CN1CCCNCCNCCCNCC1 [PLERIXAFOR]
[33]
  inhibition in vivo at 12.6 µmol/kg: 33%
[11]
  Activity: 7.8%
[27]
  Activity: 9.8%

— ChEMBL document CHEMBL4145692, “Discovery of a Locally and Orally Active CXCL12 Neutraligand (LIT-927) with Anti-inflammatory Effect in a Murine Model of Allergic Airway Hypereosinophilia” (J Med Chem, 2018)
